What was measured:
[1] = system: Sarcoma-180; assay: Antitumor activity against mouse Sarcoma 180 cells allografted in mouse assessed as reduction in tumor growth at 100 mg/kg, ip qd for 8 days measured one day after last treatment relative to control; format: functional; conditions: Sarcoma-180, ip, route intraperitoneal, read-out: TGI
How it was run: (§1)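 Female CD mice (18-20 g) implanted subcutaneously with 3×10^7 Sarcoma 180 tumor cells in the right ventrolateral area. Doses tested were 100, 50, 25 and 12.5 mg/kg.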

[2] = system: Mus musculus; assay: Toxicity in mouse allografted with mouse Sarcoma 180 cells assessed as mortality at 100 mg/kg, ip qd for 8 days measured one day after last treatment relative to control; format: organism-based; design: dose 100 mg/kg, route intraperitoneal; conditions: in vivo, 192 h; how it was run: as §1
[3] = system: Sarcoma-180; assay: Antitumor activity against mouse Sarcoma 180 cells allografted in mouse assessed as reduction in tumor growth at 50 mg/kg, ip qd for 8 days measured one day after last treatment relative to control; format: functional; conditions: Sarcoma-180, ip, route intraperitoneal, read-out: TGI; how it was run: as §1
[4] = system: Sarcoma-180; assay: Antitumor activity against mouse Sarcoma 180 cells allografted in mouse assessed as reduction in tumor growth at 25 mg/kg, ip qd for 8 days measured one day after last treatment relative to control; format: functional; conditions: Sarcoma-180, ip, route intraperitoneal, read-out: TGI; how it was run: as §1
[5] = system: Sarcoma-180; assay: Antitumor activity against mouse Sarcoma 180 cells allografted in mouse assessed as reduction in tumor growth at 12.5 mg/kg, ip qd for 8 days measured one day after last treatment relative to control; format: functional; conditions: Sarcoma-180, ip, route intraperitoneal, read-out: TGI; how it was run: as §1
[6] = system: Mus musculus; assay: Toxicity in mouse allografted with mouse Sarcoma 180 cells assessed as mortality at 50 mg/kg, ip qd for 8 days measured one day after last treatment relative to control; format: organism-based; design: dose 50 mg/kg, route intraperitoneal; conditions: in vivo, 192 h; how it was run: as §1
[7] = system: Mus musculus; assay: Toxicity in mouse allografted with mouse Sarcoma 180 cells assessed as mortality at 25 mg/kg, ip qd for 8 days measured one day after last treatment relative to control; format: organism-based; design: dose 25 mg/kg, route intraperitoneal; conditions: in vivo, 192 h; how it was run: as §1
[8] = system: Mus musculus; assay: Toxicity in mouse allografted with mouse Sarcoma 180 cells assessed as mortality at 12.5 mg/kg, ip qd for 8 days measured one day after last treatment relative to control; format: organism-based; design: dose 12.5 mg/kg, route intraperitoneal; conditions: in vivo, 192 h; how it was run: as §1

SMILES	inhibition in vivo at 100 mg/kg [1] [%]	Activity [2]	inhibition in vivo at 50 mg/kg [3] [%]	inhibition in vivo at 25 mg/kg [4] [%]	inhibition in vivo at 12.5 mg/kg [5] [%]	Activity [6]	Activity [7]	Activity [8]
Nc1cc2c(ncn2[C@@H]2O[C@H](CO)[C@@H](O)[C@@H]2O)c(=O)[nH]1	16	Non-toxic	–	–	–	–	–	–
Nc1cc2c(ncn2[C@H]2O[C@H](CO)[C@@H](O)[C@@H]2O)c(=O)[nH]1	24.2	Non-toxic	–	–	–	–	–	–
Nc1cc2ncn([C@@H]3O[C@H](CO)[C@@H](O)[C@@H]3O)c2c(=O)[nH]1	5.6	Non-toxic	–	–	–	–	–	–
Nc1cc2ncn([C@H]3O[C@H](CO)[C@@H](O)[C@@H]3O)c2c(=O)[nH]1	0	Non-toxic	–	–	–	–	–	–
Nc1cc2nc[nH]c2c(=O)[nH]1 [DEZAGUANINE]	89.6	Toxic	74.2	78.2	46.2	Non-toxic	Non-toxic	Non-toxic
